This note sets out measurements from ChEMBL document CHEMBL2331343 (Bioorg Med Chem, 2013).

Assay [1] addresses T1, D(2) dopamine receptor (Homo sapiens, UniProt P14416). Particulars: HEK293, at 10 µM.
Assay [2] concerns the target T2, D(1A) dopamine receptor (Homo sapiens, UniProt P21728). As to the kind of experiment: Inhibition of [3H]SCH23390 binding to dopamine D1 receptor (unknown origin) expressed in human HEK293 cells at 10 uM by liquid scintillation counter relative to control. It counts as cell-based. Summed up:
(§1)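 Stably transfected HEK293T D1 membranes, […], duplicate incubation 50 min at 30 °C with [3H]SCH23390 in 50 mM Tris, 4 mM MgCl2, pH 7.4. Nonspecific binding with 10 μM SCH23390. GF/B filtration, scintillation counting.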

The target in assay [3] is T3, 5-hydroxytryptamine receptor 1A (Homo sapiens) (UniProt P08908).
T3 sequence (whole entry): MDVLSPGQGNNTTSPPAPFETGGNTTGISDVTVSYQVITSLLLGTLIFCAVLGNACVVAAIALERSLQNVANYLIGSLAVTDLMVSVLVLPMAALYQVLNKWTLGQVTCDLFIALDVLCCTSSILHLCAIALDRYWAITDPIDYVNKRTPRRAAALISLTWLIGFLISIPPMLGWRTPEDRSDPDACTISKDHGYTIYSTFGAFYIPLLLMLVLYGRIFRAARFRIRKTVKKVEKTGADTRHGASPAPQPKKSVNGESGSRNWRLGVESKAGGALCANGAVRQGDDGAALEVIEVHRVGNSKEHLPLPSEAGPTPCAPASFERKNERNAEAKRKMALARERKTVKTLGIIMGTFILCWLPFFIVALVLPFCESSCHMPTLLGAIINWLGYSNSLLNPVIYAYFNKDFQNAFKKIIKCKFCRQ
The assay is described as follows: Inhibition of [3H]8-OH-DPAT binding to 5-HT1A receptor (unknown origin) expressed in HEK293 cells at 10 uM by liquid scintillation counter relative to control. Format: cell-based. An outline of the steps: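 Membranes of HEK293T stably transfected with 5-HT1A, […], incubated in duplicate 50 min at 30 °C with [3H]8-OH-DPAT in 50 mM Tris, 4 mM MgCl2, pH 7.4. Nonspecific binding with 10 μM WAY100635. Filtration on GF/B, cold Tris/EDTA wash, scintillation counting.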

For assay [4], the target named is T4, 5-hydroxytryptamine receptor 2A (Homo sapiens, UniProt P28223). As to the kind of experiment: Inhibition of [3H]Ketanserin binding to 5-HT2A receptor (unknown origin) expressed in HEK293 cells at 10 uM by liquid scintillation counter relative to control. Format: cell-based. Summed up: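 Membranes of HEK293T stably transfected with 5-HT2A, […], incubated in duplicate 15 min at 37 °C with [3H]ketanserin in 50 mM Tris, 4 mM MgCl2, pH 7.4. […] GF/B filtration, cold wash, scintillation counting.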

For assay [5], the target named is T2, D(1A) dopamine receptor. As to the kind of experiment: Displacement of [3H]SCH23390 from dopamine D1 receptor (unknown origin) expressed in human HEK293 cells by liquid scintillation counter. Format: cell-based. Summed up:
as §1

Assay [6] has as its target T1, D(2) dopamine receptor. The assay is described as follows: Displacement of [3H]spiperone from dopamine D2 receptor (unknown origin) expressed in human HEK293 cells by liquid scintillation counter. It counts as cell-based. A general note: Loss of bound radioactivity is the signal in a displacement assay; it reports binding, not function.
Assay [7] concerns the target T5, 5-hydroxytryptamine receptor 1A (Homo sapiens, UniProt P08908).
T5 sequence (P08908 whole entry): T3 sequence (whole entry)
As to the kind of experiment: Displacement of [3H]8-OH-DPAT from 5-HT1A receptor (unknown origin) expressed in HEK293 cells by liquid scintillation counter. It counts as cell-based.

The target in assay [8] is T4, 5-hydroxytryptamine receptor 2A. The assay is described as follows: Displacement of [3H]Ketanserin from 5-HT2A receptor (unknown origin) expressed in HEK293 cells by liquid scintillation counter. It counts as cell-based.

T2 sequence (P21728 whole entry): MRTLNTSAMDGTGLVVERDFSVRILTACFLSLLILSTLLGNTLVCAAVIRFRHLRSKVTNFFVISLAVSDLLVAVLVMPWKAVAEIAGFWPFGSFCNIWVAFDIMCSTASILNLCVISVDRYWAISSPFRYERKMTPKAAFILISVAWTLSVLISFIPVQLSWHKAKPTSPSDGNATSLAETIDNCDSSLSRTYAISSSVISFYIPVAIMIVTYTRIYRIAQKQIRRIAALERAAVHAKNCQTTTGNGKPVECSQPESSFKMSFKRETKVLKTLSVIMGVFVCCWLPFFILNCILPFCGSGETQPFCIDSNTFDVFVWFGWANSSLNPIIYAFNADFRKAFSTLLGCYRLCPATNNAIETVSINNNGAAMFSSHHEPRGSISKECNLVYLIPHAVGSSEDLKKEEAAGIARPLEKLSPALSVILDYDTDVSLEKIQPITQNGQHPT
T1 sequence (P14416 whole entry): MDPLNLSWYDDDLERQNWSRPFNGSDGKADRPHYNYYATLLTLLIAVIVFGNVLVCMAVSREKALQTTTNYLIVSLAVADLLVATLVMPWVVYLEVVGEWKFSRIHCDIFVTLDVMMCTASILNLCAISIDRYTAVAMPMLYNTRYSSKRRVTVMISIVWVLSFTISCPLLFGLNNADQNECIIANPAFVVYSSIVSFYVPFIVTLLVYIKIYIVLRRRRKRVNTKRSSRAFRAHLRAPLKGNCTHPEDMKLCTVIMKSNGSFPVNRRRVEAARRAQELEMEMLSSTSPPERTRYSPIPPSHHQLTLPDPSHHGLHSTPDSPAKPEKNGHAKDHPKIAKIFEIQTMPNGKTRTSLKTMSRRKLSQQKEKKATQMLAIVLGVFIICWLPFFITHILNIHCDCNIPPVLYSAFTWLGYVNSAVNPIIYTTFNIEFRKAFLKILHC
T4 sequence (P28223 whole entry): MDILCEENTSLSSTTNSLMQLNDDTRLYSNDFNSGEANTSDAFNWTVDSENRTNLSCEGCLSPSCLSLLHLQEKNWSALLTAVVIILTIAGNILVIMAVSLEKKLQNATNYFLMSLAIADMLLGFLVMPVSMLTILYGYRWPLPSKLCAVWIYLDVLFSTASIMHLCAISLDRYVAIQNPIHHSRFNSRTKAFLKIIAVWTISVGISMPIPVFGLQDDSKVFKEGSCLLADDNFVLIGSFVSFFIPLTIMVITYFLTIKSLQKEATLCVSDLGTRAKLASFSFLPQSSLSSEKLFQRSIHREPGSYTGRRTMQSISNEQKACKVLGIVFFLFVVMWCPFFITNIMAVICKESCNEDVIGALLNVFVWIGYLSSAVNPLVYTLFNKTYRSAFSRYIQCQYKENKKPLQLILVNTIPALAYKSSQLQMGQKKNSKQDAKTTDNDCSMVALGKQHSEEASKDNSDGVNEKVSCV

For `COc1cc2c(cc1O)CCN1Cc3c(ccc(OC)c3OC)C[C@@H]21`, the inhibition stood at 63.2% against D(2) dopamine receptor [1], 84.1% on D(1A) dopamine receptor [2], 50.5% in assay [3] and 38% in assay [4]. This compound returned a Ki at D(1A) dopamine receptor [5] of 0.31 µM.
With `COc1cc2c(cc1OC)[C@@H]1Cc3ccc(OC)c(OC)c3CN1CC2` [TETRAHYDROPALMATINE], the inhibition worked out at 85.4% at D(2) dopamine receptor [1], 96.9% on D(1A) dopamine receptor [2], 84.9% in assay [3] and 33% in assay [4]. Moreover, the Ki on D(2) dopamine receptor [6] was above 5 µM; in assay [7], above 5 µM; at D(1A) dopamine receptor [5], 0.231 µM.
As for `COc1ccc2c(c1O)CN1CCc3cc4c(cc3[C@@H]1C2)OCO4`, the inhibition at D(2) dopamine receptor [1] was 78%; on D(1A) dopamine receptor [2] it was 98.7%; in assay [3] it was 82.8%; in assay [4] it was 49.1%. Also, the values for the Ki (on D(2) dopamine receptor [6]; in assay [7]; on D(1A) dopamine receptor [5]) were above 5 µM, above 5 µM and 0.06 µM, respectively.
As to `COc1cc2c(cc1O)[C@@H]1Cc3cc4c(cc3CN1CC2)OCO4`, the inhibition at D(2) dopamine receptor [1] was determined as 100%; at D(1A) dopamine receptor [2] it was 99.6%; in assay [3], 61%; in assay [4] it was 49.9%. For the same compound, at D(1A) dopamine receptor [5], the affinity, expressed as Ki, was 0.0042 µM.
Consider `COc1ccc2c(c1O)CN1CCc3cc4c(cc3[C@H]1C2)OCO4`, for which the inhibition turned out to be 20.4% against D(2) dopamine receptor [1], 78.9% on D(1A) dopamine receptor [2], 25.5% in assay [3] and 10.9% in assay [4]. Also, the inhibition constant Ki on D(1A) dopamine receptor [5] was above 5 µM.
For `COc1ccc2c(c1OC)CN1CCc3cc4c(cc3[C@H]1C2)OCO4`, in that order: 26.6%, 75.5%, 34.5%, 18.3% and above 5 µM.
Turning to `COc1cc2c(cc1O)[C@@H]1Cc3ccc(OC)c(OC)c3CN1CC2`, the values for the inhibition (at D(1A) dopamine receptor [2]; in assay [3]; in assay [4]) were 99.2%, 71.1% and 40.5%, respectively. Further, at D(1A) dopamine receptor [5], the Ki came to […].
Take `COc1cc2c(cc1O)[C@H]1Cc3ccc(OC)c(O)c3CN1CC2`: the inhibition against D(2) dopamine receptor [1] was 31.8%; on D(1A) dopamine receptor [2], 84.5%; in assay [3] it was 2%; in assay [4], 26.3%. At D(1A) dopamine receptor [5], this compound gave an inhibition constant Ki of 0.529 µM.
For the compound `CN1CCc2cc(Cl)c(O)cc2C(c2ccccc2)C1` (centres undefined), on D(1A) dopamine receptor [2], the inhibition was determined as 100%.
For the compound `COc1c(O)ccc2c1CN1CCc3cc4c(cc3[C@@H]1C2)OCC4`, the inhibition against D(2) dopamine receptor [1] amounted to 63.9%; at D(1A) dopamine receptor [2], 99.3%; in assay [3], 79.5%; in assay [4], 91.7%. Further, the Ki in assay [8] is 0.48 µM; in assay [7] it was above 5 µM; at D(1A) dopamine receptor [5], 0.0075 µM.
For `COc1cc2c(cc1O)[C@H]1Cc3ccc(OC)c(OC)c3CN1CC2`, the results for the inhibition (on D(1A) dopamine receptor [2]; in assay [3]; in assay [4]) were 99.5%, 64.2% and 40.6%, respectively. Moreover, on D(1A) dopamine receptor [5], the affinity corresponds to a Ki of […].
Regarding `NCCc1c[nH]c2ccc(O)cc12`, the inhibition in assay [3] was found to be 100%.
With `COc1cc2c(c(OC)c1)CN1CCc3cc(OC)c(O)cc3[C@@H]1C2`, on D(1A) dopamine receptor [2], the inhibition worked out at 99.8%.
`COc1cc2c(cc1OC)[C@H]1Cc3ccc(O)c(OC)c3CN1CC2`: the inhibition at D(2) dopamine receptor [1] came out at 3.4%; at D(1A) dopamine receptor [2], 54.4%; in assay [3] it was 65.5%; in assay [4] it was 27.9%.
On to `COc1cc2c(cc1O)[C@H]1Cc3ccc(O)c(OC)c3CN1CC2`, for which the inhibition against D(2) dopamine receptor [1] was 53.7%; on D(1A) dopamine receptor [2] it was 94.4%; in assay [3], 53.6%; in assay [4], 16.4%. At D(1A) dopamine receptor [5], this compound registered a Ki of 0.135 µM.
For `COc1cc2c(cc1O)[C@@H]1Cc3cc(C)cc(C)c3CN1CC2`, the values for the inhibition on D(2) dopamine receptor [1] and at D(1A) dopamine receptor [2] were 90.1% and 99%, respectively.
As for `COc1cc2c(cc1O)[C@@H]1Cc3ccc(OC)c(O)c3CN1CC2` [SCOULERINE], the inhibition against D(2) dopamine receptor [1] was determined as 93.4%; at D(1A) dopamine receptor [2], 99.1%; in assay [3], 14.2%; in assay [4], 20.9%. Further, the Ki was 0.214 µM at D(2) dopamine receptor [6] and 0.022 µM at D(1A) dopamine receptor [5].
In the case of `COc1cc2c(cc1OC)[C@H]1Cc3ccc(OC)c(O)c3CN1CC2`, the inhibition came out at 1.5% against D(2) dopamine receptor [1], 35.9% on D(1A) dopamine receptor [2], 6.2% in assay [3] and 19.3% in assay [4].
For `O=C(CCCN1CCC2(CC1)C(=O)NCN2c1ccccc1)c1ccc(F)cc1`, the inhibition (against D(2) dopamine receptor [1]; in assay [4]) was 100% throughout.
Take `COc1ccc2c(c1)C[C@H]1c3cc(O)c(OC)cc3CCN1C2`: the inhibition against D(2) dopamine receptor [1] is 90%; on D(1A) dopamine receptor [2], 97.5%.
With `COc1cc2c(cc1O)CCN1Cc3c(ccc(OC)c3O)C[C@@H]21`, the inhibition against D(2) dopamine receptor [1] stood at 79.8%; on D(1A) dopamine receptor [2], 95.2%; in assay [3], 60.5%; in assay [4], 59.1%. The inhibitory constant (Ki) at D(2) dopamine receptor [6] is above 5 µM; at D(1A) dopamine receptor [5], 0.53 µM.
For `COc1c(O)ccc2c1CN1CCc3cc4c(cc3[C@@H]1C2)OCCO4`, the inhibition on D(2) dopamine receptor [1] was determined as 73.1%; on D(1A) dopamine receptor [2] it was 22.6%; in assay [3], 90.8%; in assay [4], 97.3%. Besides, the values for the Ki in assay [8] and in assay [7] were 0.363 µM and 0.208 µM, respectively.
As for `COc1cc2c(cc1O)[C@@H]1Cc3ccc(O)c(OC)c3CN1CC2` [STEPHOLIDINE], the inhibition against D(2) dopamine receptor [1] turned out to be 97.5%; on D(1A) dopamine receptor [2], 99.8%. Also, the Ki on D(2) dopamine receptor [6] is 0.011 µM; in assay [7] it was above 5 µM; at D(1A) dopamine receptor [5], 0.0034 µM.
On to `COc1cc2c(cc1O)CCN1Cc3c(ccc(OC)c3O)C[C@H]21`, for which the inhibition came out at 8.16% against D(2) dopamine receptor [1], 49.4% at D(1A) dopamine receptor [2], 31.5% in assay [3] and 36% in assay [4].
Take `COc1cc2c(cc1O)CCN1Cc3c(ccc(OC)c3OC)C[C@H]21`: the inhibition on D(2) dopamine receptor [1] was 71.5%; on D(1A) dopamine receptor [2], 88.8%; in assay [3], 55.4%; in assay [4], 40.4%. The compound also yielded a Ki at D(1A) dopamine receptor [5] of 1.19 µM.
As to `COc1cc2c(cc1O)[C@@H]1Cc3c(CO)c(OC)cc(OC)c3CN1CC2`, the inhibition against D(2) dopamine receptor [1] turned out to be 94.8%; on D(1A) dopamine receptor [2], 104%. In assay [7], the Ki is above 5 µM.
Turning to `COc1ccc2c(c1OC)CN1CCc3cc4c(cc3[C@@H]1C2)OCO4` [CANADINE], the inhibition on D(2) dopamine receptor [1] stood at 88.7%; on D(1A) dopamine receptor [2] it was 98.3%; in assay [3], 84.4%; in assay [4] it was 46.6%. Also, the figures for the Ki (at D(2) dopamine receptor [6]; in assay [7]; at D(1A) dopamine receptor [5]) were 0.119 µM, above 5 µM and 0.066 µM, respectively.
With `COc1cc2c(cc1O)CCN1Cc3c(ccc(O)c3OC)C[C@@H]21`, the inhibition was 94.2% at D(2) dopamine receptor [1], 98.3% on D(1A) dopamine receptor [2], 76.7% in assay [3] and 84% in assay [4]. Moreover, the Ki in assay [8] is above 5 µM; on D(2) dopamine receptor [6], 0.113 µM; in assay [7], above 5 µM; at D(1A) dopamine receptor [5], 0.2 µM.
Turning to `COc1c(O)ccc2c1CN1CCc3cc4c(cc3[C@H]1C2)OCO4`, the inhibition came to 40.5% at D(2) dopamine receptor [1], 95.8% at D(1A) dopamine receptor [2], 63.6% in assay [3] and 25.3% in assay [4]. On D(1A) dopamine receptor [5], this compound gave an inhibitory constant (Ki) of 0.565 µM.
For `COc1cc2c(cc1OC)[C@@H]1Cc3ccc(OC)c(O)c3CN1CC2` [TETRAHYDROPALMATRUBINE], in that order: 22.7%, 87.7%, 30.5%, 20% and 0.443 µM.
Consider `COc1cc2c(cc1O)CCN1Cc3c(ccc(O)c3OC)C[C@H]21`, for which the inhibition was 27.7% against D(2) dopamine receptor [1], 67.1% at D(1A) dopamine receptor [2], 13.2% in assay [3] and 13.9% in assay [4].
For the compound `COc1cc2c(cc1OC)[C@H]1Cc3ccc(OC)c(OC)c3CN1CC2`, the inhibition at D(2) dopamine receptor [1] was 20.5%; at D(1A) dopamine receptor [2], 39.8%; in assay [3], 30.4%; in assay [4], 29.7%.

The term inhibition denotes the change of the read-out against control, counted positive when it falls. As usually defined, the Ki is a measure of affinity in units of concentration, obtained from inhibition or displacement.
